Rows were chosen to be rich in hits. Some 9.6% of all compounds tested hit in one or more screens of this group.
bCat nuc transl = modulators of beta-catenin nuclear translocation; HeLa beta-catenin nuclear translocation, immunofluorescence imaging; nuclear translocation activity, % at 5 µM; 0.3% of 190,000 active;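 active = nuclear translocation activity above 50% at 5 µM, with a well cell count of 50 or more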;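 also: per-cell ratio of nuclear to cytoplasmic median beta-catenin stain intensity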
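System: HeLa cells, endogenous beta-catenin; compound dosing: 5 µM primary single dose, 0.1% DMSO, 0.02–20 µM confirmation series; incubation: 24 h compound exposure at 37°C, 5% CO2; signal: beta-catenin immunofluorescence imaging with DAPI; evaluation: % activation, nuclear-to-cytoplasmic median beta-catenin signal ratio per cell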
BaF3 parental = counter-screen for JAK2V617F inhibitors: parental Ba/F3 viability inhibitors; 1.1% of 220,000 active; AID 1486; CellTiter-Glo ATP luminescence; inhibition, % at 5.6 µM;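 active = inhibition above a per-campaign cutoff, the mean inhibition of all tested compounds plus 3 SD, cut at about 27% in these data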
APP transl inh = APP translation inhibition; SH-SY5Y APP 5'UTR-luciferase reporter, luminescence; inhibition, % at 2 µM; 0.82% of 190,000 active; AID 1285;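 active = inhibition above a set limit, derived from the sample mean plus 3 SD, cut at about 45% in these data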
Ba/F3 V617F tox = lowers viability of Ba/F3 cells expressing EpoR and JAK2V617F; 1.1% of 220,000 active; ATP luminescence; inhibition, % at 5.6 µM;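 active = inhibition above the campaign mean plus 3 SD over all tested compounds, cut at about 24% in these data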;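 also: cytokine-independent growth of Ba/F3 cells driven by EpoR plus mutant JAK2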
Lmaj promast = Leishmania major promastigote growth inhibition | 9% of 200,000 active | Leishmania major promastigotes, resazurin fluorescence viability | inhibition, % at 10 µM; in the data active = inhibition above about 50%;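 also: promastigotes grown with compound for 44 hours at 28 °C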
MT stabilize HCS = microtubule stabilizers in HeLa cells; HeLa tubulin immunostaining HCS, 24 h; share of cells brighter than vehicle mean+2SD; % tubulin-high responders, % at 10 µM; 0.83% of 200,000 active; AID 2205;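 active = plate Z-score above 3 for both tubulin-high and condensed-nucleus cell shares, with cell loss under 80%, at 10 µM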;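 also: anti alpha tubulin signal scored within the nucleus-defined area of each cell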
Large screens that a line does not name were inactive.

O=C(Cn1cnc2nc3n(c2c1=O)CCC3)NCc1ccccc1	none
CCOC(=O)c1c(NC(=O)CN2C(=O)NC(C)(c3ccccc3)C2=O)sc(C)c1C (centres undefined)	bCat nuc transl 62, Lmaj promast 70, MT stabilize HCS 13
Cc1ccc2oc(/N=C(\N)NC(=O)C3CC3)nc2c1	BaF3 parental 29, Ba/F3 V617F tox 38 (no result: APP transl inh, Lmaj promast, MT stabilize HCS)
Cc1cc(C)n(CCC(=O)N=Nc2c(O)[nH]c3ccccc23)n1	none (no result: APP transl inh, Lmaj promast, MT stabilize HCS)
c1ccc(-c2nc3ccccc3[nH]2)nc1	none
COCCNC(=S)N/N=C(\C)c1ccccc1OC	none (no result: bCat nuc transl)
COc1cc(/C=C/C(=O)c2ccccc2O)cc(OC)c1OC	none
CC(C(=O)N1CCOCC1)c1ccc([N+](=O)[O-])cc1 (centres undefined)	Lmaj promast 55
Cc1ccc(C(=O)N2CCN(c3ccc(NC(=O)COc4ccccc4C)cc3)CC2)cc1	none
CC(=O)Nc1nc2c(s1)C(=O)NCCC2	none
CCCCCCCOC(=O)C[N+](C)(C)CCOC1CC2CCC1(C)C2(C)C (centres undefined)	BaF3 parental 85, Ba/F3 V617F tox 101, Lmaj promast 100
N=c1n(CC(=O)c2ccc([N+](=O)[O-])cc2)c2ccccc2n1Cc1ccccc1Cl	Lmaj promast 100.6
CCOC(=O)c1ccc2ncc(C(=O)OCC)c(NCCCN3CCOCC3)c2c1	Lmaj promast 60
CCC(C)(C)NC(=O)Cc1ccc(F)cc1	none
CC1CN(CCCOc2ccccc2[N+](=O)[O-])CC(C)O1 (centres undefined)	Lmaj promast 90
Cc1cc(C)c(O)c(-c2cc(C(=O)Nc3ccc(S(=O)(=O)N4CCOCC4)cc3)[nH]n2)c1	Lmaj promast 90.4
CC(C)CCn1c(N2CCc3ccccc3C2)nc2c1c(=O)[nH]c(=O)n2C	none
CC1Cc2ccccc2N1CC(=O)NC(=O)NCc1ccco1 (centres undefined)	Lmaj promast 97 (no result: bCat nuc transl)
Cc1c(-c2cccc(Cl)c2)nc2ccccc2c1C(=O)OCC(=O)Nc1ccc2c(c1)OCO2	Lmaj promast 58
Cc1cc(N2CCCCC2)nc(NCc2ccccc2)n1	Lmaj promast 75, MT stabilize HCS 17
Cc1ccc2nc(C3CCN(CC(=O)N4CCCCCC4)CC3)[nH]c2c1	none
CCc1nccn1S(=O)(=O)c1ccc(OC)c(C)c1C	none (no result: bCat nuc transl)
O=c1c2cc(NC(=S)NC3CC3)ccc2nc2n1CCCCC2	none
CCSc1nnc(NC(=O)c2ccc3c(c2)OCO3)s1	BaF3 parental 93.2
CCOc1cc(/C=C2\C(=O)N(Cc3ccc(C)cc3)C(C)=C2C(=O)OC)ccc1O	none
COc1cc(C2C3=C(Nc4ncnn42)c2ccccc2CC3)cc(OC)c1OC (centres undefined)	bCat nuc transl 135, BaF3 parental 90, APP transl inh 95, Ba/F3 V617F tox 93, MT stabilize HCS 18
CC(C)COCc1ccc(O)c2ncccc12	Lmaj promast 100
CCOC(=O)c1ccc(S(=O)(=O)NCC(c2ccc(N(C)C)cc2)c2c[nH]c3ccccc23)cc1 (centres undefined)	none
COc1ccc(C[C@H]2CN3C(=NC[C@@H]3C(C)C)N2C[C@H](C)NC(=O)c2ccc(C)c(Br)c2)cc1	Lmaj promast 68
Cc1noc(C(F)(F)F)c1C(=O)NNC(=O)c1cccc(C(F)(F)F)c1	none (no result: APP transl inh, Lmaj promast, MT stabilize HCS)
OC(CSc1ccccc1Cl)CN1CCN(c2ccc(F)cc2)CC1 (centres undefined)	Lmaj promast 90.6
Cc1cc(SCC(=O)OCC(=O)NC(C)c2ccccc2)c(C)cc1Br (centres undefined)	Lmaj promast 51
CCOC(=O)c1c(NC(=S)Nc2ccccc2)sc2c1CCCCC2	none
COc1ccc(C(=O)/C=C/c2ccccc2F)c(OC(=O)c2ccc([N+](=O)[O-])cc2)c1	Lmaj promast 91
O=[N+]([O-])c1nn(-c2ccc3c(c2)OCCO3)n(O)c1=NCCCO	Lmaj promast 72
Cc1ccc2nc3c(c(N)c2c1)CCN3c1ccccc1	Lmaj promast 89.4
Cc1nc2cc(NS(=O)(=O)c3c(C)c(C)cc(C)c3C)ccc2s1	none
C=CCCCCCCCCC(=O)Nc1ncccn1	none (no result: APP transl inh, Lmaj promast, MT stabilize HCS)
CCCNC(=O)COC(=O)CCC(=O)c1cccs1	Lmaj promast 57 (no result: bCat nuc transl)
